For two compounds, log10CFU/ml, Activity and Time results are on record in ChEMBL document CHEMBL1275461, “Early bactericidal activity and pharmacokinetics of the diarylquinoline TMC207 in treatment of pulmonary tuberculosis” (Antimicrob Agents Chemother, 2008).

The structures appear in SMILES notation.

In data set [1] the test system is Mycobacterium tuberculosis. The experiment in a line: Bactericidal activity against Mycobacterium tuberculosis in pulmonary tuberculosis patient assessed as reduction in sputum bacterial count at 300 […], po once daily measured after 2 days. It counts as functional. Summed up:
(§1)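 Hospitalized treatment-naïve smear-positive patients took oral doses once daily, observed, after breakfast. Sputum was pooled over 16 h overnight at baseline, after each of the 7 dosing days, and on the night after the first standard-therapy dose. Sputum was stirred, digested with dithiothreitol for 20 min at room temperature, and diluted 10-fold. Dilutions were plated in quadruplicate on selective 7H11 agar and counted after 3-4 weeks at 37°C at 20-200 colonies. The read-out was change in log10 CFU/ml from baseline, with a count of 0 set to log 0.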

In data set [2] the test system is Mycobacterium tuberculosis. Nature of the data set: Bactericidal activity against Mycobacterium tuberculosis in pulmonary tuberculosis patient assessed as reduction in sputum bacterial count at 300 mg/kg, po once daily measured after 5 days. It is filed as functional. The gist of the method: as §1
Data set [3] relates to Mycobacterium tuberculosis. The experiment in a line: Bactericidal activity against Mycobacterium tuberculosis in pulmonary tuberculosis patient assessed as reduction in sputum bacterial count at 300 mg/kg, po once daily measured after 6 days. It is filed as functional. The gist of the method:
as §1

For data set [4], the system named is Mycobacterium tuberculosis. The experiment in a line: Bactericidal activity against Mycobacterium tuberculosis in pulmonary tuberculosis patient assessed as reduction in sputum bacterial count at 300 mg/kg, po once daily measured on day 8 after starting standard TB therapy. It is filed as functional. The gist of the method:
as §1

In data set [5] the test system is Mycobacterium tuberculosis. Nature of the data set: Bactericidal activity against Mycobacterium tuberculosis in pulmonary tuberculosis patient assessed as reduction in sputum bacterial count at 300 […], po once daily measured after 3 days. It counts as functional. Summed up:
as §1

The subject of data set [6] is Mycobacterium tuberculosis. Nature of the data set: Bactericidal activity against Mycobacterium tuberculosis in pulmonary tuberculosis patient assessed as reduction in sputum bacterial count at 300 mg/kg, po once daily measured after 4 days. It is filed as functional. Summed up: as §1
In data set [7] the test system is Mycobacterium tuberculosis. The experiment in a line: Bactericidal activity against Mycobacterium tuberculosis in pulmonary tuberculosis patient assessed as reduction in sputum bacterial count at 300 mg/kg, po once daily measured after 7 days. It counts as functional. Summed up: as §1
For data set [8], the system named is Homo sapiens. The experiment in a line: Toxicity in pulmonary tuberculosis patient assessed as hemoptysis at 300 mg/kg, po once daily. To be noted: in vivo. It is filed as organism-based. Also noted: dose 300 mg/kg, route oral.
Data set [9] has as its system Homo sapiens. Nature of the data set: Cardiotoxicity in pulmonary tuberculosis patient assessed as increase in QT interval at 300 mg/kg, po once daily for 7 days. It counts as toxicity, organism-based. Also noted: dose 300 mg/kg, route oral. The conditions noted are these: in vivo, 168 h.
Data set [10] has as its system Mycobacterium tuberculosis. Nature of the data set: Bactericidal activity against Mycobacterium tuberculosis in pulmonary tuberculosis patient assessed as reduction in sputum bacterial count at 300 […], po once daily measured after 1 day. It is filed as functional. The gist of the method: as §1
For data set [11], the system named is Mycobacterium tuberculosis. Nature of the data set: Bactericidal activity against Mycobacterium tuberculosis in pulmonary tuberculosis patient assessed as reduction in sputum bacterial count at 600 mg/kg, po once daily measured after 4 days. It is filed as functional. The gist of the method: as §1
Data set [12] deals with Mycobacterium tuberculosis. The experiment in a line: Bactericidal activity against Mycobacterium tuberculosis in pulmonary tuberculosis patient assessed as reduction in sputum bacterial count at 600 mg/kg, po once daily measured after 2 days. It counts as functional. The gist of the method:
as §1

Data set [13] concerns Mycobacterium tuberculosis. The experiment in a line: Bactericidal activity against Mycobacterium tuberculosis in pulmonary tuberculosis patient assessed as reduction in sputum bacterial count at 600 […], po once daily measured after 1 day. It counts as functional. Summed up:
as §1

Data set [14] concerns Mycobacterium tuberculosis. Nature of the data set: Bactericidal activity against Mycobacterium tuberculosis in pulmonary tuberculosis patient assessed as reduction in sputum bacterial count at 600 mg/kg, po once daily measured after 3 days. It is filed as functional. The gist of the method: as §1
Data set [15] deals with Mycobacterium tuberculosis. The experiment in a line: Bactericidal activity against Mycobacterium tuberculosis in pulmonary tuberculosis patient assessed as reduction in sputum bacterial count at 600 mg/kg, po once daily measured after 7 days. It counts as functional. The gist of the method: as §1
The subject of data set [16] is Mycobacterium tuberculosis. Nature of the data set: Bactericidal activity against Mycobacterium tuberculosis in pulmonary tuberculosis patient assessed as reduction in sputum bacterial count at 600 mg/kg, po once daily measured on day 8 after starting standard TB therapy. It counts as functional. Summed up: as §1
Data set [17] relates to Mycobacterium tuberculosis. The experiment in a line: Bactericidal activity against Mycobacterium tuberculosis in pulmonary tuberculosis patient assessed as reduction in sputum bacterial count at 600 mg/kg, po once daily measured after 6 days. It is filed as functional. Summed up: as §1
Data set [18] relates to Homo sapiens. Nature of the data set: Cardiotoxicity in pulmonary tuberculosis patient assessed as increase in QT interval at 600 mg/kg, po once daily for 7 days. It counts as toxicity, organism-based. To be noted: in vivo, 168 h. Details: dose 600 mg/kg, route oral.

For `NNC(=O)c1ccncc1` [ISONIAZID], the log10CFU/ml is -0.57 in data set [1]; -1.41 in data set [2]; -1.68 in [3]; -1.94 in [4]; -1.34 in data set [5]; -1.32 in [6]. Besides, the log10CFU/ml in data set [7] is recorded as -1.88; in data set [10], -0.43. Besides, the Activity in the data set with Homo sapiens [8] was determined as 13.3%. In addition, the Time with Homo sapiens [9] is 20.2 ms.

Take `CO[C@H]1/C=C/O[C@@]2(C)Oc3c(C)c(O)c4c(O)c(c(/C=N/N5CCN(C)CC5)c(O)c4c3C2=O)NC(=O)/C(C)=C\C=C\[C@H](C)[C@H](O)[C@@H](C)[C@@H](O)[C@@H](C)[C@H](OC(C)=O)[C@@H]1C` [RIFAMPIN]: the log10CFU/ml in [11] is recorded as -1.17; in data set [12] it was -0.88; in data set [13] it was -0.28; in data set [14], -0.89; in [15], -1.7; in data set [16], -1.82. Moreover, the log10CFU/ml in [17] is -1.55. Further, the Time in the data set on Homo sapiens [18] worked out at 13 ms.
